Experimental data from different studies.
Each line is one published result; the experiments were not run side by side. ≈ marks a conversion by molar mass, not a printed value.

CN[C@H](CC(C)C)C(=O)N[C@H]1C(=O)N[C@@H](CC(N)=O)C(=O)N[C@H]2C(=O)N[C@H]3C(=O)N[C@H](C(=O)N[C@H](C(=O)O)c4cc(O)cc(O)c4-c4cc3ccc4O)[C@H](O)c3ccc(c(Cl)c3)Oc3cc2cc(c3O[C@@H]2O[C@H](CO)[C@@H](O)[C@H](O)[C@H]2O[C@H]2C[C@](C)(N)[C@H](O)[C@H](C)O2)Oc2ccc(cc2Cl)[C@H]1O  MIC (Enterococcus; microbial growth, broth dilution; VRE): > 64 µg/mL
O=c1c2ccccc2[se]n1-c1ccccc1  IC50 (Enterovirus A; viral replication; Vero, EV71; 48 h): 7100 nM
CC[C@H](C)C[C@H](C)CCCCCCCCC(=O)N[C@H]1C[C@@H](O)[C@@H](NCCN)NC(=O)[C@@H]2[C@@H](O)CCN2C(=O)[C@H]([C@H](O)CCN)NC(=O)[C@H]([C@H](O)[C@@H](O)c2ccc(O)cc2)NC(=O)[C@@H]2C[C@@H](O)CN2C(=O)[C@H]([C@@H](C)O)NC1=O  MIC (Pichia kudriavzevii; microbial growth, broth dilution; ATCC14243; 48 h): 4 µg/mL (≈ 3.66 µM)
N=C(CC(O)c1cc2c(F)cc(F)cc2c2cc(C(F)(F)F)ccc12)Nc1ccc(F)c(F)c1 (stereo not shown)  IC50 (Plasmodium knowlesi; parasite growth, SYBR Green): 2.4 nM
NC(=O)c1nc(F)c[nH]c1=O  EC50 (Influenza A virus; viral replication, inhibitor; H1N1 PR/8): 1320 nM
Nc1ncn([C@@H]2O[C@H](CO)[C@@H](O)[C@H]2O)c(=O)n1  IC50 (Influenza A virus; viral replication, inhibitor, ELISA; MDCK, H1N1; 24 h): 3420 nM
COC(=O)OCOc1c2n(ccc1=O)N([C@@H]1c3ccccc3SCc3c1ccc(F)c3F)[C@@H]1COCCN1C2=O  EC50 (Influenza A virus; viral replication, inhibitor; MDCK, H1N1 WSN): 0.946 nM
N.N.[Cl][Pt][Cl]  IC50 (SU-DHL-8; cell growth or viability, ATP luminescence; 72 h): 940 nM
O=c1[nH]c(=O)n([C@H]2C[C@H](O)[C@@H](CO)O2)cc1F  IC50 (Influenza A virus; viral replication, inhibitor, ELISA; MDCK, H1N1; 24 h): 30200 nM
C[C@@H]1C[C@@H]([C@H](O)CC2CC(=O)NC(=O)C2)C(=O)[C@@H](C)C1  MIC (Fusarium solani; microbial growth, broth dilution): 12 µg/mL (≈ 42.7 µM)
N=C(CC(O)c1cc2c(F)cc(F)cc2c2cc(C(F)(F)F)ccc12)Nc1ccc(Br)cc1 (stereo not shown)  IC50 (Plasmodium knowlesi; parasite growth, SYBR Green): 3.3 nM
O=C1c2ccccc2-c2c3c(cc4ccnc1c24)OCO3  IC50 (HuCC-A1; cell growth or viability, MTT; 75 h): 10000 nM
O=c1[nH]cc(F)c(=O)[nH]1  IC50 (Influenza A virus; viral replication, inhibitor, ELISA; MDCK, H1N1; 24 h): 50400 nM
